Results: ChEMBL document CHEMBL1148390, “Structural analysis and optimization of NK(1) receptor antagonists through modulation of atropisomer interconversion properties” (J Med Chem, 2004)

Columns and labels:
[1] = test system: Substance-P receptor (Oryctolagus cuniculus); experiment: In vitro binding affinity towards Tachykinin receptor 1 was determined using rabbit pulmonary artery tissues
[2] = molecular target: T1, Substance-K receptor (Oryctolagus cuniculus) (UniProt P79218); experiment: In vitro binding affinity towards Tachykinin receptor 2 using rabbit pulmonary artery tissues
T1 sequence (whole entry): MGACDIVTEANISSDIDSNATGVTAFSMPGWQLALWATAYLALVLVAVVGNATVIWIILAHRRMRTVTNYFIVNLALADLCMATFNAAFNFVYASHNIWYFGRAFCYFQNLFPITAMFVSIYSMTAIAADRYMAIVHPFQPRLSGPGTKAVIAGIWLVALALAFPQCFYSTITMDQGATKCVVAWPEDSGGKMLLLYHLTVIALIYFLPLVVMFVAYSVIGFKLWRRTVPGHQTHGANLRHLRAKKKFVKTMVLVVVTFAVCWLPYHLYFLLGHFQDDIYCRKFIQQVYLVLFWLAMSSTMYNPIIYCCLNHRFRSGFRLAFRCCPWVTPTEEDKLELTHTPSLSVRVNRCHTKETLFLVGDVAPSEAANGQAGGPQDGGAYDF
Procedure, shortened: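 Functional antagonism in isolated rabbit pulmonary artery (n = 2–6), reported as pKB. NK1 tested against agonist ASMSP with antagonist at 1 nM, or at 100 nM where antagonism was not purely competitive; NK2 tested against agonist BANK with antagonist at 1 μM. Where antagonism was not purely competitive, activity was taken as percent inhibition = 100 – maximum relaxation as % of control.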

[3] = Maximum plasma concentration was measured in dogs after an oral dose of 10 umol/kg; assay type: ADME, organism-based, Canis lupus familiaris; parameters: dose 10 umol/kg, route oral; details: dog
Procedure, shortened: (§1)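 Dogs (n = 3) dosed orally at 10–100 μmol/kg as a solution in 75% polyethylene glycol 400 in normal saline; iv bolus comparison at 1–10 μmol/kg. Blood taken via surgically implanted cannula or by venipuncture over 24 h; plasma analysed for unchanged compound by LC–MS.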

[4] = molecular target: Substance-P receptor (Homo sapiens, UniProt P25103); experiment: In vitro binding affinity towards human Tachykinin receptor 1 was determined by using [3H]SP as a radioligand
Procedure, shortened: (§2)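 Human tachykinin receptors stably expressed in mouse erythroleukemia (MEL) cells; NK3 construct differs from genomic sequence at AA439 (Cys vs Phe). Radioligand displacement: [3H]SP for NK1, [125I]NKA for NK2, [125I]MePheNKB for NK3; n ≥ 2 determinations.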

[5] = Bioavailability was measured in dogs after an oral dose of 10 uM/kg; assay type: ADME, organism-based, Canis lupus familiaris; details: dog, in vivo, read-out: Bioavailabiility
Procedure, shortened: as §1

[6] = molecular target: T2, Substance-K receptor (Homo sapiens, UniProt P21452); experiment: In vitro binding affinity towards human Tachykinin receptor 2 was determined by using [125I]NKA as a radioligand
T2 sequence (P21452 whole entry): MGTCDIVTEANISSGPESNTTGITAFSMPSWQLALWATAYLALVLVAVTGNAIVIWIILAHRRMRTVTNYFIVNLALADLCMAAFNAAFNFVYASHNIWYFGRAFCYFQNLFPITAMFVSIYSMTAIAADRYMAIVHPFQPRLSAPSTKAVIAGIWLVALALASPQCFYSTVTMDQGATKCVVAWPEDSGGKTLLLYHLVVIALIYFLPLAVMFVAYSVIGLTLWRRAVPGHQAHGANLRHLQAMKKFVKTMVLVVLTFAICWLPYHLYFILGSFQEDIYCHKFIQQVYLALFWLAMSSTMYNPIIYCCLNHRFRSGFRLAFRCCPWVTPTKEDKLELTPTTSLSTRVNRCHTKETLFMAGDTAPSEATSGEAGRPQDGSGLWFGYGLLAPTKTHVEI
Procedure, shortened: as §2

[7] = Half-life was measured in dogs after an oral dose of 10 uM/kg; assay type: ADME, organism-based, Canis lupus familiaris; details: dog, in vivo
Procedure, shortened: as §1

[8] = Area under plasma concentration time curve was measured in dogs after an oral dose of 10 uM/kg; assay type: ADME, organism-based, Canis lupus familiaris; details: dog
Procedure, shortened: as §1

[9] = Time for maximum plasma concentration was measured in dogs after an oral dose of 10 uM/kg; assay type: ADME, organism-based, Canis lupus familiaris; details: dog
Procedure, shortened: as §1

[10] = molecular target: T3, Neuromedin-K receptor (Homo sapiens, UniProt P29371); experiment: In vitro binding affinity towards human Tachykinin receptor 3 was determined by using [125I]MePhe-NKB as a radioligand
T3 sequence (P29371 whole entry): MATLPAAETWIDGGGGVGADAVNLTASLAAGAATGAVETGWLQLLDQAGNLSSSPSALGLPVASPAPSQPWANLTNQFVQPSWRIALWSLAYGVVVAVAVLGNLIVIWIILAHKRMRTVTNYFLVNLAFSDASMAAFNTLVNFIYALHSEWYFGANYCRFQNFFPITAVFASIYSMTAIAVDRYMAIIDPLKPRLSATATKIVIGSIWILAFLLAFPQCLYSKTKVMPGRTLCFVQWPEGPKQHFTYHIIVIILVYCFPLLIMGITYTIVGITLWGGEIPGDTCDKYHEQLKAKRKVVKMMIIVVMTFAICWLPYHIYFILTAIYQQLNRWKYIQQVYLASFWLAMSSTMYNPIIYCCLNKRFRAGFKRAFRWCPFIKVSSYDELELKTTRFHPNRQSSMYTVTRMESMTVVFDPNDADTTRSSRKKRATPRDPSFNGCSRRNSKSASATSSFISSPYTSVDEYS
Procedure, shortened: as §2

[11] = test system: Gerbillinae; experiment: Percent inhibitory activity against ASMSP induced foot tapping response in gerbils after oral dose of 5 uM/kg; assay type: functional
Procedure, shortened: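 Gerbils given antagonist orally at 5 μmol/kg 6 h before central (CNS) administration of ASMSP (100 pmol). Foot-tapping response compared with vehicle-only control animals; result expressed as percent inhibition.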

Sequence of Substance-P receptor (P25103 whole entry): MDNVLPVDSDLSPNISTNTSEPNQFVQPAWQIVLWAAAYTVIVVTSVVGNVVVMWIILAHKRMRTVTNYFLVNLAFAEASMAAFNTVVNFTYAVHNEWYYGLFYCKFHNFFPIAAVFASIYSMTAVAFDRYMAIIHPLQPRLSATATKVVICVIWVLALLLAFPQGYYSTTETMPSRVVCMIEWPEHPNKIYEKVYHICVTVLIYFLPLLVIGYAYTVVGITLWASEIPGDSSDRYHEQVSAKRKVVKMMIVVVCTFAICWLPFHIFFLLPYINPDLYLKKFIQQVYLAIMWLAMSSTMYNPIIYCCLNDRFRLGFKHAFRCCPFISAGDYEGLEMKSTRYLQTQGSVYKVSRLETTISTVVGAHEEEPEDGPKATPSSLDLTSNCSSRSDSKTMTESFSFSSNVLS

Row | SMILES | pKB [2] | Ki [4] | Ki [6] | Inhibition [11] | further results
1 | CCCc1c(C#N)cc2ccccc2c1C(=O)N(C)C[C@@H](CCN1CCC(c2ccccc2[S@+](C)[O-])CC1)c1ccc(Cl)c(Cl)c1 | 6.72 |  |  |  | pKB [1]: 7.8
2 | CN(C[C@@H](CCN1CCC(c2ccccc2[S@+](C)[O-])CC1)c1ccc(Cl)c(Cl)c1)C(=O)c1c(-c2ccccc2)c(C#N)cc2ccccc12 | 7.27 |  |  |  | pKB [1]: 7.39
3 | Cc1c(C#N)cc2ccccc2c1C(=O)N(C)C[C@@H](CCN1CCC(c2ccccc2[S@+](C)[O-])CC1)c1ccc(Cl)c(Cl)c1 | 7.1 |  |  |  | pKB [1]: 9.06
4 | CCc1c(C#N)cc2ccccc2c1C(=O)N(C)C[C@@H](CCN1CCC(c2ccccc2[S@+](C)[O-])CC1)c1ccc(Cl)c(Cl)c1 (stereo in doubt; 3) [listing 1 of 2 here] |  | 1.24 nM | 37 nM | 33% | Cmax [3]: 662 ng/mL; bioavailability [5]: 37.3%; half-life [7]: 354 min; AUC [8]: 6130 ng·h/mL; Tmax [9]: 4 h; Ki [10]: 97 nM
5 | CCc1c(C#N)cc2ccccc2c1C(=O)N(C)C[C@@H](CCN1CCC(c2ccccc2[S@+](C)[O-])CC1)c1ccc(Cl)c(Cl)c1 (stereo in doubt; 3) [listing 2 of 2 here] | 7.31 |  |  |  | 
6 | CCc1c(C#N)cc2ccccc2c1C(=O)N(C)C[C@@H](CCN1CCC(c2ccccc2[S@+](C)[O-])CC1)c1ccc(Cl)c(Cl)c1 (stereo in doubt; form 1) [listing 1 of 2 here] |  | 1.71 nM | 23 nM | 1.4% | 
7 | CCc1c(C#N)cc2ccccc2c1C(=O)N(C)C[C@@H](CCN1CCC(c2ccccc2[S@+](C)[O-])CC1)c1ccc(Cl)c(Cl)c1 (stereo in doubt; form 1) [listing 2 of 2 here] | 7.11 |  |  |  | 
8 | CCc1c(C#N)cc2ccccc2c1C(=O)N(C)C[C@@H](CCN1CCC(c2ccccc2[S@+](C)[O-])CC1)c1ccc(Cl)c(Cl)c1 (stereo in doubt; form 2) [listing 1 of 2 here] |  | 6.94 nM | 33 nM | 91% | 
9 | CCc1c(C#N)cc2ccccc2c1C(=O)N(C)C[C@@H](CCN1CCC(c2ccccc2[S@+](C)[O-])CC1)c1ccc(Cl)c(Cl)c1 (stereo in doubt; form 2) [listing 2 of 2 here] | 6.25 |  |  |  | 
10 | CCc1c(C#N)cc2ccccc2c1C(=O)N(C)C[C@@H](CCN1CCC(c2ccccc2[S@+](C)[O-])CC1)c1ccc(Cl)c(Cl)c1 (stereo in doubt; form 4) |  | 0.4 nM | 35 nM | 13% | 

Further lines, with some results ahead:

Row | pKB [2] | Ki [4] | Ki [6] | SMILES | Inhibition [11] | further results
11 | 6.35 |  |  | CC(C)Cc1c(C#N)cc2ccccc2c1C(=O)N(C)C[C@@H](CCN1CCC(c2ccccc2[S@+](C)[O-])CC1)c1ccc(Cl)c(Cl)c1 |  | pKB [1]: 7.23
12 | 8.3 |  |  | CN(C[C@@H](CCN1CCC(c2ccccc2[S@+](C)[O-])CC1)c1ccc(Cl)c(Cl)c1)C(=O)c1cc(C#N)cc2ccccc12 |  | 
13 |  | 2.94 nM | 22 nM | CCc1c(C#N)cc2ccccc2c1C(=O)N(C)C[C@@H](CCN1CCC(c2ccccc2[S@+](C)[O-])CC1)c1ccc(Cl)c(Cl)c1 (stereo in doubt; form 3) [listing 1 of 2 here] | 0.3% | 
14 | 6.83 |  |  | CCc1c(C#N)cc2ccccc2c1C(=O)N(C)C[C@@H](CCN1CCC(c2ccccc2[S@+](C)[O-])CC1)c1ccc(Cl)c(Cl)c1 (stereo in doubt; form 3) [listing 2 of 2 here] |  | 
